Test results reported in ChEMBL document CHEMBL3102844, “Synthesis and evaluation of Strychnos alkaloids as MDR reversal agents for cancer cell eradication” (Bioorg Med Chem, 2014).
pIC50, pKd: −log10 of the molar value. Each block holds one molecule with its values, some of them ahead of it. Active and inactive are the calls of the source. No cut-off for these calls is given here.

Columns and labels:
[1] = target: T1, ATP-dependent translocase ABCB1 (Homo sapiens, UniProt P08183); assay: Inhibition of human MDR1 overexpressed in human KB cells assessed as potentiation of vincristine-induced cytotoxicity at 0.28 uM incubated for 1 hr prior to vincristine challenge measured after 4 days by MTT assay relative to verapamil; format: cell-based; settings: 96 h
Homo sapiens [2] = species on record: Homo sapiens; assay: Inhibition of human recombinant p-glycoprotein ATPase activity using ATP as substrate at 0.3 to 1 mM after 40 mins by luciferase-mediated Pgp-Glo assay
How it was run: (§1)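 Reaction started with ATP (5 mM final), 40 min at 37 °C, stopped with ATP detection reagent; residual ATP read by luciferase luminescence. Luminescence difference gives effect on ATPase activity. Triplicates in two independent experiments.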

[3] = Binding affinity to p-glycoprotein (unknown origin) by intrinsic tryptophan fluorescence quenching assay; parameters: species or system Homo sapiens
KB = assay: Cytotoxicity against human KB cells overexpressing human MDR1 assessed as reduction in cell viability after 4 days by MTT assay; format: functional, cell-based
How it was run: (§2)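 KB-MDR (1000 cells/well) or KB-V20C (2000 cells/well) Pgp-overexpressing KB lines in RPMI1640 with 10% FBS; cultured 4 days with serial concentrations of test compound. Viability read by MTT endpoint absorbance. IC50 obtained by fitting a sigmoid Emax model to viability versus concentration; duplicates from three independent experiments.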

[4] = target: T1, ATP-dependent translocase ABCB1; assay: Inhibition of p-glycoprotein (unknown origin) overexpressed in human KBV20C cells assessed as potentiation of vincristine-induced cytotoxicity at 0.14 uM incubated for 1 hr prior to vincristine challenge measured after 4 days by MTT assay; format: cell-based; settings: 96 h
How it was run: (§3)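 Pgp-overexpressing KB-MDR or KB-V20C cells, 1000–2000 cells/well in RPMI1640 with 10% FBS, pretreated 1 h with modulator at final 0.07–3.0 µM, then exposed to serial dilutions of vincristine or doxorubicin for four days. […] Viability read by MTT. Cytotoxic-drug IC50 obtained by sigmoid Emax fit; duplicates, three independent experiments.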

[5] = target: T1, ATP-dependent translocase ABCB1; assay: Inhibition of human MDR1 overexpressed in human KB cells assessed as potentiation of vincristine-induced cytotoxicity at 1 uM incubated for 1 hr prior to vincristine challenge measured after 4 days by MTT assay relative to verapamil; format: cell-based; settings: 96 h
[6] = target: T1, ATP-dependent translocase ABCB1; assay: Inhibition of human MDR1 overexpressed in human KB cells assessed as potentiation of doxorubicin-induced cytotoxicity at 1 uM incubated for 1 hr prior to […] measured after 4 days by MTT assay relative to verapamil; format: cell-based; settings: 96 h
[7] = target: T1, ATP-dependent translocase ABCB1; assay: Inhibition of p-glycoprotein (unknown origin) overexpressed in human KBV20C cells assessed as potentiation of vincristine-induced cytotoxicity at 0.07 uM incubated for 1 hr prior to vincristine challenge measured after 4 days by MTT assay; format: cell-based; settings: 96 h; how it was run: as §3
[8] = target: T1, ATP-dependent translocase ABCB1; assay: Inhibition of human MDR1 overexpressed in human KB cells assessed as potentiation of vincristine-induced cytotoxicity at 0.14 uM incubated for 1 hr prior to vincristine challenge measured after 4 days by MTT assay relative to verapamil; format: cell-based; settings: 96 h
[9] = target: T1, ATP-dependent translocase ABCB1; assay: Inhibition of p-glycoprotein (unknown origin) overexpressed in human KBV20C cells assessed as potentiation of vincristine-induced cytotoxicity at 0.28 uM incubated for 1 hr prior to vincristine challenge measured after 4 days by MTT assay; format: cell-based; settings: 96 h; how it was run: as §3
[10] = target: T1, ATP-dependent translocase ABCB1; assay: Inhibition of human MDR1 overexpressed in human KB cells assessed as potentiation of vincristine-induced cytotoxicity at 0.07 uM incubated for 1 hr prior to vincristine challenge measured after 4 days by MTT assay relative to verapamil; format: cell-based; settings: 96 h
KBV20C = assay: (§4) Cytotoxicity against human KBV20C cells overexpressing pgp assessed as reduction in cell viability after 4 days by MTT assay; format: functional, cell-based; how it was run: as §2
[11] = as §4; format: functional, cell-based; settings: 96 h; how it was run: as §2
Homo sapiens [12] = species on record: Homo sapiens; assay: Induction of human recombinant p-glycoprotein ATPase activity using ATP as substrate at 0.3 to 1 mM after 40 mins by luciferase-mediated Pgp-Glo assay; how it was run: as §1
[13] = target: T1, ATP-dependent translocase ABCB1; assay: Inhibition of human MDR1 overexpressed in human KB cells assessed as potentiation of vincristine-induced cytotoxicity at 3 uM incubated for 1 hr prior to vincristine challenge measured after 4 days by MTT assay relative to verapamil; format: cell-based; settings: 96 h
[14] = target: T1, ATP-dependent translocase ABCB1; assay: Inhibition of p-glycoprotein (unknown origin) overexpressed in human KBV20C cells assessed as potentiation of vincristine-induced cytotoxicity at 1 uM incubated for 1 hr prior to vincristine challenge measured after 4 days by MTT assay; format: cell-based; settings: 96 h
[15] = target: T1, ATP-dependent translocase ABCB1; assay: Inhibition of p-glycoprotein (unknown origin) overexpressed in human KBV20C cells assessed as potentiation of vincristine-induced cytotoxicity at 3 uM incubated for 1 hr prior to vincristine challenge measured after 4 days by MTT assay; format: cell-based; settings: 96 h

T1 sequence (P08183 whole entry): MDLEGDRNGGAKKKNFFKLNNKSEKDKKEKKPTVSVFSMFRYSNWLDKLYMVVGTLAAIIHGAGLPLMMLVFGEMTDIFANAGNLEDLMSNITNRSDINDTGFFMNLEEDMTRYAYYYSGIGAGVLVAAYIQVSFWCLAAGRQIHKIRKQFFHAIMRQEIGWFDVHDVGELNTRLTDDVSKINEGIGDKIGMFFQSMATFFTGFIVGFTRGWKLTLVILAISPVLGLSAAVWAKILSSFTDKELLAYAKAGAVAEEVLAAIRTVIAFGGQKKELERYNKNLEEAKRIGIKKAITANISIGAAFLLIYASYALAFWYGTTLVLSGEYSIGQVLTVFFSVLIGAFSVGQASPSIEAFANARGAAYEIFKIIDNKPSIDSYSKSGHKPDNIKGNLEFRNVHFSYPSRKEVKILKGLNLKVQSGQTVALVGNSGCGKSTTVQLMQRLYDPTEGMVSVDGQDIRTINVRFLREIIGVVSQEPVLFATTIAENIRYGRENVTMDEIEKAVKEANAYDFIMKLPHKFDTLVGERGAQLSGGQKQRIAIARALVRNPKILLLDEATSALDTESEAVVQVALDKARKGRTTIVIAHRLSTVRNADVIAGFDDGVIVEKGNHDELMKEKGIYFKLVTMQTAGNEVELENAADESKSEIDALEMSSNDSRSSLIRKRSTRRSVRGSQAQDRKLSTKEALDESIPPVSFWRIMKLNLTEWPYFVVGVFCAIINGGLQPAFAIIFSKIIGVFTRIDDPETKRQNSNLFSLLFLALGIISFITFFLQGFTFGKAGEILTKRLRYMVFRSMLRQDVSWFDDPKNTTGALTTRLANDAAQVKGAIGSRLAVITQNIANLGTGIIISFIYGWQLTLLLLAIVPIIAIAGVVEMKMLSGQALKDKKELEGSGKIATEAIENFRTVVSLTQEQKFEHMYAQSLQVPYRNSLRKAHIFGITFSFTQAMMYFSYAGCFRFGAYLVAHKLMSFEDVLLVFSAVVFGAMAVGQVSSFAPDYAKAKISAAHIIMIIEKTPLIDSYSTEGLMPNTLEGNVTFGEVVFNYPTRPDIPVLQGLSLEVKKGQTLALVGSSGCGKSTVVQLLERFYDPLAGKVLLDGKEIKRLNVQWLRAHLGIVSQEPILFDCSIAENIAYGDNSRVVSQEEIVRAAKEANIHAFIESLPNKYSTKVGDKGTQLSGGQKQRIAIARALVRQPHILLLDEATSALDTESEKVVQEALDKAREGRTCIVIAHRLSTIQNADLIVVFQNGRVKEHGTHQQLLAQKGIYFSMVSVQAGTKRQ

- inhibition (Homo sapiens [2]): Active
- pKd [3]: 5.35
Compound: CC[C@@H]1CN2CC[C@]34c5ccccc5-n5c3c(cc(C(=O)NCc3cc(OC)c(OC)c(OC)c3)c5=O)[C@H]1C[C@H]24
- fold change (FC) [1]: 3.8
- Activity (KB): Dose-dependent effect
- fold change (FC) [4]: 1
- fold change (FC) [5]: 93.8
- fold change (FC) [6]: 20
- fold change (FC) [7]: 0.6
- fold change (FC) [8]: 2.5
- fold change (FC) [9]: 1.5
- fold change (FC) [10]: 2.1
- Activity (KBV20C): Dose-dependent effect
- pIC50 [11]: 6.42

- Activity (Homo sapiens [12]): Active
- pKd [3]: 4.86
Compound: CC[C@@H]1CN2CC[C@]34c5ccccc5-n5c3c(cc(C(=O)OC)c5=O)[C@H]1C[C@H]24 [LEUCONICINE B]
- fold change (FC) [13]: 6.8
- fold change (FC) [14]: 0.2
- Activity (KB): Dose-dependent effect
- fold change (FC) [5]: 3.8
- Activity (KBV20C): Dose-dependent effect
- fold change (FC) [15]: 0.3

Compound: C/C=C1\CN2CC[C@]34C(=C(C(=O)OC)[C@H]1C[C@H]23)Nc1ccccc14
- Activity (Homo sapiens [12]): Active
- pKd [3]: 4.00
- fold change (FC) [13]: 3.8
- fold change (FC) [14]: 0.2
- Activity (KB): Dose-dependent effect
- fold change (FC) [5]: 2.5
- Activity (KBV20C): Dose-dependent effect
- fold change (FC) [15]: 0.4

Compound: CC[C@@H]1CN2CC[C@]34C(=C(C(=O)OC)[C@H]1C[C@H]23)Nc1ccccc14
- inhibition (Homo sapiens [2]): Active
- pKd [3]: 4.04
- fold change (FC) [13]: 3.8
- fold change (FC) [14]: 0.1
- Activity (KB): Dose-dependent effect
- fold change (FC) [5]: 2.5
- Activity (KBV20C): Dose-dependent effect
- fold change (FC) [15]: 0.2

- Activity (Homo sapiens [12]): Active
- pKd [3]: 4.79
Compound: C/C=C1\CN2CC[C@]34c5ccccc5-n5c3c(cc(C(=O)OC)c5=O)[C@H]1C[C@H]24
- fold change (FC) [13]: 3.8
- fold change (FC) [14]: 0.2
- Activity (KB): Dose-dependent effect
- fold change (FC) [5]: 2.1
- Activity (KBV20C): Dose-dependent effect
- fold change (FC) [15]: 0.3

Compound: C/C=C1\CN2CC[C@]34C(=C(C=O)[C@H]1C[C@H]23)Nc1ccccc14
- Activity (Homo sapiens [12]): Active
- pKd [3]: 4.09
- fold change (FC) [13]: 2.1
- fold change (FC) [14]: 0.2
- Activity (KB): Dose-dependent effect
- fold change (FC) [5]: 2.1
- Activity (KBV20C): Dose-dependent effect
- fold change (FC) [15]: 0.3

- pKd [3]: 4.85
Compound: CC[C@@H]1CN2CC[C@]34c5ccccc5-n5c3c(cc(C(N)=O)c5=O)[C@H]1C[C@H]24 [LEUCONICINE A]
- fold change (FC) [13]: 5
- fold change (FC) [14]: 0.3
- Activity (KB): Dose-dependent effect
- fold change (FC) [5]: 3.8
- Activity (KBV20C): Dose-dependent effect
- fold change (FC) [15]: 0.6
